KCNK9 block – KCNK9 potassium channel inhibitors, primary screen, HEK293 cells, thallium flux. Potassium channel subfamily K member 9 (Homo sapiens), Q9NPC2. FluxOR thallium flux fluorescence; stronger effect = lower value. B-score at 10 µM. hit rate 1.2% among 310,000. AID 488922, 2010;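 active = ratio B-score over 3 SD below the library mean, with starting fluorescence within 5 SD of its mean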;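 note: negative B-score means less thallium flux so channel inhibition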
hERG protect – hERG rescue from dofetilide block, primary screen, cell-based, CHO-hERG, FluxOR thallium flux, dofetilide IC70 | AID 1511, 2009 | Voltage-gated inwardly rectifying potassium channel KCNH2 (Homo sapiens), Q12809 | hit rate 0.51% among 310,000 | activation (rescue from dofetilide block), less the hit threshold, % at 10 µM | dofetilide IC70 present;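 active = activation above the mean of controls blocked by dofetilide plus 5 SD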;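 note: thallium influx through hERG after potassium depolarization seen as dye fluorescence rise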
KCNQ1 block – inhibitors of human KCNQ1 channel, primary screen, cell-based, thallium flux, high-throughput | B-score at 10 µM | CHO-K1 KCNQ1, FluxOR thallium flux fluorescence; stronger effect = higher value | AID 2642, 2010 | hit rate 1.3% among 310,000;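 active = compounds whose thallium flux B-score, printed positive for inhibition, exceeds three library SD while starting fluorescence stays within three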;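 note: channel opened by potassium depolarization with thallium stimulus after 20 min compound exposure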
Target sequence (P51787 whole entry, looked up): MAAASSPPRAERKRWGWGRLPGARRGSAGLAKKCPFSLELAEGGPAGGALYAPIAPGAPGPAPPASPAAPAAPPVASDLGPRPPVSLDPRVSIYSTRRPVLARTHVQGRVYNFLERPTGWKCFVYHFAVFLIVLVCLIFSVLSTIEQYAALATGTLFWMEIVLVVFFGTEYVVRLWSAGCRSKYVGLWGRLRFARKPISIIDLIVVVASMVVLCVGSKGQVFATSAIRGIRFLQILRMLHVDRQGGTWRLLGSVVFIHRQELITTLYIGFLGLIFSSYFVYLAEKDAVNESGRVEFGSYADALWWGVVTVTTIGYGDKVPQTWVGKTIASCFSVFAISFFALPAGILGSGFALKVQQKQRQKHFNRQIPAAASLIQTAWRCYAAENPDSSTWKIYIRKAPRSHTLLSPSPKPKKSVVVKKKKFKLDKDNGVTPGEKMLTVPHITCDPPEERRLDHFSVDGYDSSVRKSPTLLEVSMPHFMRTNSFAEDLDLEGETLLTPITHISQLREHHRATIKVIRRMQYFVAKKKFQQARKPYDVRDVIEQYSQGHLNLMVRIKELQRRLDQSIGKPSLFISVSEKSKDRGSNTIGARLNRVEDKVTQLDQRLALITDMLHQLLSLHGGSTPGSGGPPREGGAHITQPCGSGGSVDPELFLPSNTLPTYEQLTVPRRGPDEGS
Kir21 inh – inhibitors of mouse Kir2.1 inward-rectifier potassium channel. B-score at 10 µM. HEK293-Kir2.1, FluxOR thallium flux fluorescence; stronger effect = lower value. Inward rectifier potassium channel 2 (Mus musculus), P35561. hit rate 0.85% among 310,000;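 active = fluorescence ratio B-score at or below minus 3 SD of library scores, with starting-brightness B-score within 2 SD, cut at about -4.2 in these data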;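 note: channel flux triggered by added potassium and thallium sulfate stimulus; B-score of peak minus minimum fluorescence over baseline after thallium stimulus; more negative B-score means stronger Kir2.1 block with less thallium influx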
KCNK3 block – human KCNK3 channel inhibitors, primary screen, CHO cells, FluxOR thallium flux, B-score | Potassium channel subfamily K member 3 (Homo sapiens), O14649 | hit rate 0.84% among 340,000 | FluxOR fluorescence; stronger effect = lower value | B-score at 10 µM | AID 602410, 2012;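 active = B-score under library mean minus 4 SD, starting fluorescence ratio at most library mean plus 5 SD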;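 note: more negative B-score means stronger inhibition of thallium flux through KCNK3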
KCNQ1 pot – potentiators or activators of KCNQ1 channel, primary screen, cell-based, thallium flux, high-throughput. CHO-K1 KCNQ1, thallium flux FluxOR fluorescence; stronger effect = higher value. B-score at 10 µM. hit rate 0.35% among 310,000. AID 2648, 2010;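 active = fluorescence ratio B-score, a plate-corrected score, at least three library SD, with initial intensity B-score within 5 SD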
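assay system = CHO-K1 cells stably expressing KCNQ1 | medium = assay buffer, equal DMSO in all wells | timing = 37 °C overnight plating, 90-min dark dye load, 20-min compound pretreatment | measured by = kinetic FluxOR thallium fluorescence, 10-s 1-Hz baseline, 110-s post-stimulus read | measure = fluorescence change relative to baseline, converted to B score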
Starred values were filed as active, the others as inactive; i = inactive; · = no result given. Compounds with a hit are over-represented: about 3.7% of the library has one in this group of screens.

SMILES | KCNK9 block | hERG protect | KCNQ1 block | Kir21 inh | KCNK3 block | KCNQ1 pot
COc1ccc2nc(N3CCCCC3)c(/C=C3\SC(=S)NC3=O)cc2c1 | i | 7.4* | i | 0.99 | i | i
CCOC(=O)Cc1nnc(NC(=O)C(CC)Sc2nnc3c4ccccc4n(C)c3n2)s1 (centres undefined) | i | -6.9 | i | -0.28 | i | i
Cc1ccc(C(=O)c2cc([N+](=O)[O-])ccc2N2CCCCC2)cc1 | -7.42* | -11.8 | i | 1.66 | i | i
O=C(NC1CCCC1)c1sc(=S)n2c1[nH]c(=O)c1ccccc12 | i | -9.8 | i | -2.64 | i | i
O=C1c2ccccc2C2(c3cc(C(F)(F)F)cc(C(F)(F)F)c3)NCCN12 (centres undefined) | i | -7.6 | i | 0.05 | i | 14*
COc1ccc(C2CC(c3ccccc3)=NN2c2ccc(C(N)=O)cc2)cc1 (centres undefined) | i | -8.5 | 10* | -0.04 | i | i
Cc1cc(OCC(=O)NNC(=S)NC(=O)c2cccs2)ccc1Cl | i | -19.9 | i | -2.01 | i | 15*
Cc1nn(-c2ccc(N3CCOCC3)nn2)c(C)c1CCC(=O)N1CCN(C)CC1 | i | -2.6 | i | -0.13 | i | i
CN(C)CCCn1c(SCC(=O)N2c3ccccc3Sc3ccccc32)nc2ccccc2c1=O | i | -24.0 | i | -5.21* | i | i
COc1ccc(C(=O)NCCc2ccccc2)cc1OC | i | -3.5 | i | -0.51 | i | i
CN(C)CCNC(=O)c1onc(CSc2ccc(F)cc2)c1C(=O)NCCN(C)C | i | -7.2 | i | 0.7 | i | i
CSC(=S)N/N=C(\C)c1ccc(Br)cc1 | i | 4.6 | i | -0.01 | i | 41*
Cc1cccc(S(=O)(=O)c2c(C)cc(C)[nH]c2=O)c1 | i | -4.7 | i | 0.64 | i | i
O=C(Nc1ccc(C(=O)O)cc1)Nc1cccc([N+](=O)[O-])c1 | i | -8.3 | 7* | -0.02 | i | i
CN(C)S(=O)(=O)N1CCN(CC(O)COc2ccc3cc(Br)ccc3c2)CC1 (centres undefined) | i | -14.1 | i | 0.29 | i | i
CCOC(=O)c1sc2nccc(N(C)C)c2c1N=CNOCc1c(F)cccc1Cl | i | -5.5 | 8* | 0.6 | i | i
O=C(Nc1ccc(Cl)cc1)Nc1cc([N+](=O)[O-])ccc1F | i | -10.4 | i | -0.61 | i | i
Cc1cc(C)c(C(=O)COC(=O)CCn2c(C)csc2=O)cc1C | i | -10.3 | i | -4.47* | i | i
O=C(COc1ncnc2c(Cl)cc(Cl)cc12)Nc1cc([N+](=O)[O-])ccc1Cl | i | -5.1 | i | 0.61 | i | i
CC(C)[C@H](NC(=O)c1ccco1)C(=O)OCC(=O)Nc1ccccc1OC(F)F | i | 0.6 | i | 0.39 | i | i
Cc1ccc(OCC(=O)NNC(=S)NC(=O)c2cccs2)c(C)c1 | i | -16.1 | i | -0.95 | i | 34*
COc1ccc(Nc2cc(C)c3c(O)cccc3n2)cc1 | i | -13.6 | i | -13* | i | i
CCOC(=O)c1c(-c2ccccc2)c2cc(OC)ccc2n1CCCN(C)C | i | -5.2 | i | -7.05* | i | i
CCOC(=O)Nc1sc(C)nc1-c1ccccc1 | i | -3.6 | i | 1.07 | i | i
CCN(CC)C(=O)COc1ccc(C=O)cc1OC | i | -10.0 | i | -0.41 | i | i
SMILES | KCNK9 block | hERG protect | KCNQ1 block | Kir21 inh | KCNK3 block | KCNQ1 pot
O=C(Nc1ccc(NC(=O)C2CC2)nc1)c1cccnc1 | i | 4.9* | i | -0.4 | i | i
OC(CNCCC(c1ccccc1)c1ccccc1)COc1ccccc1 (centres undefined) | i | -20.2 | i | -6.54* | i | i
CCOC(=O)C1(Cc2ccccc2)CCN(Cc2cn[nH]c2-c2ccccc2)CC1 | i | -18.4 | i | -4.84* | i | i
COc1ccc(-c2cc(=Nc3ccc(C)cc3)c3ccccc3o2)cc1 | i | -9.0 | i | -6.08* | i | i
Cc1nn(C)c(C)c1NS(=O)(=O)c1ccccc1Cl | · | · | · | · | i | ·
CC(=O)Nc1c(C)ccc(S(N)(=O)=O)c1C | i | -5.6 | i | 0.54 | i | i
COc1ccc(C(C[N+](=O)[O-])c2c(-c3ccccc3)cc3ccccn23)cc1 (centres undefined) | i | -11.0 | 8* | 1.85 | i | i
CC1(C)C[C@@H]2C[C@@](C)(CN2C(=O)c2cc(COc3cccc(C(F)(F)F)c3)on2)C1 | i | -14.2 | 7* | -0.01 | i | i
Fc1ccc(Cn2cccc2C2=NC(c3ccccc3)CO2)cc1 (centres undefined) | i | -11.2 | i | -5.94* | i | i
CCCCOC(=O)c1ccc(NC(=S)NC(=O)c2ccco2)cc1 | i | -0.2 | i | -1.16 | i | 11*
CCCCn1c(=N)n(CC(O)COc2cccc(C)c2)c2ccccc21 (centres undefined) | i | -23.6 | 7* | -5.19* | i | i
COc1ccc(S(=O)(=O)NCCSCc2ccco2)cc1Cl | i | -6.7 | i | -6.27* | i | i
Cc1ccc(C(=O)N2CCCC(C(=O)c3ccc(Cl)cc3C)C2)cn1 (centres undefined) | i | -3.7 | i | -2.22 | i | i
CC(C)c1ccc(CN2CCSCC2)cc1 | i | -0.8 | i | 2.32 | i | i
Cc1noc(C)c1NC(=O)Nc1ccc2c(c1)CC(=O)N([C@@H](C)CO)C[C@@H](C)[C@@H](CN(C)C(=O)Nc1cccc3ccccc13)O2 | · | · | · | · | i | ·
CC(C)Oc1ccc(CCC(=O)N/N=C/c2ccc3c(c2)OCO3)cc1 | i | -6.3 | i | 1.48 | i | i
COC(=O)C(C)NS(=O)(=O)c1ccc(NC(C)=O)cc1 (centres undefined) | i | -6.3 | i | -0.66 | i | i
COc1ccccc1C1c2ccc3ccccc3c2Oc2ncn(CCN(C)C)c(=N)c21 (centres undefined) | i | -12.7 | i | -5.21* | i | i
COc1nccnc1NS(=O)(=O)c1ccc(NC(=S)NC(=O)c2ccccc2F)cc1 | i | 1.5 | i | 1.04 | i | 8*
CC(NC(=O)C(=O)N1CCOCC1)C(c1cccs1)N1CCN(c2ccccc2)CC1 (centres undefined) | i | -2.0 | i | 0.43 | i | i

Screening data deposited in PubChem by Johns Hopkins Ion Channel Center.
